From ChEMBL document CHEMBL1141029, “Allosteric inhibitors of Akt1 and Akt2: discovery of [1,2,4]triazolo[3,4-f][1,6]naphthyridines with potent and balanced activity” (Bioorg Med Chem Lett, 2009)

Experiments:
[1] = Inhibition of PKC
[2] = biological target: T1, RAC-alpha serine/threonine-protein kinase (Homo sapiens, UniProt P31749); assay: Inhibition of human cloned Akt1 expressed in Drosophila S2 cells by HTRF assay; assay type: cell-based
[3] = Inhibition of PKA
[4] = biological target: T2, RAC-beta serine/threonine-protein kinase (Homo sapiens, UniProt P31751); assay: Inhibition of Akt2 by cell based assay
T2 sequence (P31751 whole entry): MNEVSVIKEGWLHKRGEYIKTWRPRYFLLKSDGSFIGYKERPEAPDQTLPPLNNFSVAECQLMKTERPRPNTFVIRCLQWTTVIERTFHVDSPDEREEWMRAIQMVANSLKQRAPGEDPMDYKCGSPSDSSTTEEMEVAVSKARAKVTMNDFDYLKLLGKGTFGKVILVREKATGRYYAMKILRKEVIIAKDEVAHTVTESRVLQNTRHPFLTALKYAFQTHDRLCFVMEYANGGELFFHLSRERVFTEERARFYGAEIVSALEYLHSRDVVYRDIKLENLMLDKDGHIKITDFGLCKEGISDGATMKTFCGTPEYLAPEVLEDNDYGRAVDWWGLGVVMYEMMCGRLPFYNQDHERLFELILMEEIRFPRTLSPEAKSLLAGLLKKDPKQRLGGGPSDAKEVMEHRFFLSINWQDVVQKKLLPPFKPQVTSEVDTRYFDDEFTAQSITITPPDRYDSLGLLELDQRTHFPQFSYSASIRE

[5] = biological target: T2, RAC-beta serine/threonine-protein kinase; assay: Inhibition of human cloned Akt2 expressed in Drosophila S2 cells by HTRF assay; assay type: cell-based
[6] = biological target: T3, Serine/threonine-protein kinase Sgk1 (Homo sapiens, UniProt O00141); assay: Inhibition of SGK
T3 sequence (O00141 whole entry): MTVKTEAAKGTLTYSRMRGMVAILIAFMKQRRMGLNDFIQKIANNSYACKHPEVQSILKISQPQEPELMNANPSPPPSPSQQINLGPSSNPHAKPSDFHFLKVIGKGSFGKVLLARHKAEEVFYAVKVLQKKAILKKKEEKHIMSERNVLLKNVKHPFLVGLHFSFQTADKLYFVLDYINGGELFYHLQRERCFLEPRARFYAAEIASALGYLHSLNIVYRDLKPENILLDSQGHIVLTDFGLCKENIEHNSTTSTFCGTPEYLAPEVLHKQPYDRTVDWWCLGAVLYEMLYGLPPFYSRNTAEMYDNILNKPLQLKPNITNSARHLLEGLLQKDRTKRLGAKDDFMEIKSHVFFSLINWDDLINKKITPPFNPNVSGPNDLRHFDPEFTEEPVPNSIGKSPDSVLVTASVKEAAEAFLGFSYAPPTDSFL

[7] = biological target: T1, RAC-alpha serine/threonine-protein kinase; assay: Inhibition of Akt1 by cell based assay
[8] = biological target: Voltage-gated inwardly rectifying potassium channel KCNH2 (Homo sapiens, UniProt Q12809); assay: Inhibition of human ERG expressed in HEK cells by competitive radioligand binding assay; assay type: cell-based, HEK293
Chain of Voltage-gated inwardly rectifying potassium channel KCNH2 (Q12809 whole entry): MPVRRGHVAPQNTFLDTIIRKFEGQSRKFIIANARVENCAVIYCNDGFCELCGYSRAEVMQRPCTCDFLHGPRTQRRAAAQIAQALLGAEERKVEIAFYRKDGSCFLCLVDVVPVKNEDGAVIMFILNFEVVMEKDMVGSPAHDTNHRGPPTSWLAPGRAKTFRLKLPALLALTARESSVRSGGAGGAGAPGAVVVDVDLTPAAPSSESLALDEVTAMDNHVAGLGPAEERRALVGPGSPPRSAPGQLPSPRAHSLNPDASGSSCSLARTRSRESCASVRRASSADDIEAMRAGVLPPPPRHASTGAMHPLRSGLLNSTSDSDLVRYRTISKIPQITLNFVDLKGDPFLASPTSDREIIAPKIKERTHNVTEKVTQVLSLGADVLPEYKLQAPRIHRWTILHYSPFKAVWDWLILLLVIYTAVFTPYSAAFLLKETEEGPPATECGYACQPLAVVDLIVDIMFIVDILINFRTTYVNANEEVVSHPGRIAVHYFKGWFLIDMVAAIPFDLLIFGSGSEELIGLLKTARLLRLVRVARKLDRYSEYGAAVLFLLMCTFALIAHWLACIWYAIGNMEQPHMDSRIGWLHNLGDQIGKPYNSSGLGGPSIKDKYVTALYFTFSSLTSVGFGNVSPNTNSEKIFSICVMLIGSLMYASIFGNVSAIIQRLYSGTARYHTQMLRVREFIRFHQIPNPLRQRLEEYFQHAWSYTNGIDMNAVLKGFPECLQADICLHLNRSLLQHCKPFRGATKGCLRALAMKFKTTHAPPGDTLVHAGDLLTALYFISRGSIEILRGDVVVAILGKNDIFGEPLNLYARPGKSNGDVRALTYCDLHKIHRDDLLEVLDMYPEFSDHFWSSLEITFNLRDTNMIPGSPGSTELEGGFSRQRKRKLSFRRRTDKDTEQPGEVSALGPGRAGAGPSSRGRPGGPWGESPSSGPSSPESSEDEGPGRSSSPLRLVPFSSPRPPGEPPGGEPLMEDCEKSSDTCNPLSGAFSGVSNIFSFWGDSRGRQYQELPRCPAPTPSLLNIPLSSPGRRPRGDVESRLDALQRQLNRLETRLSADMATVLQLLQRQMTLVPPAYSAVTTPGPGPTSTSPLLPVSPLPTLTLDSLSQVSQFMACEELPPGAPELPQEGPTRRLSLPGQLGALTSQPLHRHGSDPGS

[9] = tested on: Mus musculus; assay: Inhibition of Akt2 phosphorylation in lung of nude mouse xenografted with C33a cells at 10 mg/mL administered through mini-pump after 20 hrs by IP kinase assay; assay type: functional
[10] = Drug level in blood of nude mouse xenografted with […] at 10 mg/mL after 20 hrs; assay type: ADME, tissue-based; details: whole blood, read-out: Drug uptake
[11] = tested on: Mus musculus; assay: Inhibition of Akt1 phosphorylation in lung of nude mouse xenografted with C33a cells at 70 mg/mL administered through mini-pump after 20 hrs by IP kinase assay; assay type: functional; details: in the assay text read “10 mg/mL” for “70 mg/mL”
[12] = tested on: Mus musculus; assay: Inhibition of Akt2 phosphorylation in lung of nude mouse xenografted with C33a cells at 18 mg/mL administered through mini-pump after 20 hrs by IP kinase assay; assay type: functional
Method in brief: (§1)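 Nude mice bearing C33a cervical carcinoma tumours, 3 per concentration. Hydrochloride salt in 25% hydroxypropyl-b-cyclodextrin given by mini-pump at 8 µL/hr for 20 hrs, pump solution 70 or 18 mg/mL. Blood drawn for PK at 3, 6, 8, 11 and 20 h, so steady-state blood level is known. Euthanized at 20 h. Akt1 and Akt2 phosphorylation activity measured in lung as % inhibition.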

[13] = Drug level in blood of nude mouse xenografted with […] at 70 mg/mL after 20 hrs; assay type: ADME, tissue-based; details: whole blood, read-out: Drug uptake; method in brief: as §1
[14] = tested on: Mus musculus; assay: Inhibition of Akt1 phosphorylation in lung of nude mouse xenografted with C33a cells at 18 mg/mL administered through mini-pump after 20 hrs by IP kinase assay; assay type: functional; method in brief: as §1
[15] = Drug level in blood of nude mouse xenografted with […] at 18 mg/mL after 20 hrs; assay type: ADME, tissue-based; details: whole blood, read-out: Drug uptake; method in brief: as §1
[16] = tested on: Mus musculus; assay: Inhibition of Akt2 phosphorylation in lung of nude mouse xenografted with C33a cells at 70 mg/mL administered through mini-pump after 20 hrs by IP kinase assay; assay type: functional; method in brief: as §1

T1 sequence (P31749 whole entry): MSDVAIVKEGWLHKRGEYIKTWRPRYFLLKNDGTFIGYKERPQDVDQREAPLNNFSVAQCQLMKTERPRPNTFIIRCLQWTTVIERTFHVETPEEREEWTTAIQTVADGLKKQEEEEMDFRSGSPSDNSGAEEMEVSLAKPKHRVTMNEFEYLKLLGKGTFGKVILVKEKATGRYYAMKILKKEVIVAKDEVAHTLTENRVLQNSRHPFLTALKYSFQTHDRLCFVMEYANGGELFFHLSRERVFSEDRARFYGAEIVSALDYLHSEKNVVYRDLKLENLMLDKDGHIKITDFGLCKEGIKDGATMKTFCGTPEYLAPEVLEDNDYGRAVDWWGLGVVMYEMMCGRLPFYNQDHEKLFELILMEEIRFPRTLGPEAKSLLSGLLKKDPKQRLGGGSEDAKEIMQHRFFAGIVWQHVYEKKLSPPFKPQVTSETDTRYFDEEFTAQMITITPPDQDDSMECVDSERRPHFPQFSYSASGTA

Compound	IC50 [1] [µM]	IC50 [2] [µM]	IC50 [3] [µM]	IC50 [4] [µM]	IC50 [5] [µM]	IC50 [6] [µM]	IC50 [7] [µM]	IC50 [8] [µM]	inhibition (INH) [9] [%]	concentration at 20 h [10] [nM]	inhibition (INH) [11] [%]	inhibition (INH) [12] [%]	concentration at 20 h [13] [nM]	inhibition (INH) [14] [%]	concentration at 20 h [15] [nM]	inhibition (INH) [16] [%]
NC(=O)Nc1nnc2c3cc(-c4ccccc4)c(-c4ccc(CN5CCC(c6n[nH]c(-c7ccccn7)n6)CC5)cc4)nc3ccn12	> 50	0.0085	> 50	1.21	0.0241	> 50	0.265	–	–	–	–	–	–	–	–	–
CN1CCN(Cc2nnc3c4cc(-c5ccccc5)c(-c5ccc(CN6CCC(c7n[nH]c(-c8ccccn8)n7)CC6)cc5)nc4ccn23)CC1	> 50	0.0099	> 50	0.376	0.0551	> 50	0.0625	–	–	–	–	–	–	–	–	–
ClCc1nnc2c3cc(-c4ccccc4)c(-c4ccc(CN5CCC(c6n[nH]c(-c7ccccn7)n6)CC5)cc4)nc3ccn12	> 50	0.0267	> 50	0.483	0.0105	> 50	0.113	2.02	–	–	–	–	–	–	–	–
Sc1nnc2c3cc(-c4ccccc4)c(-c4ccc(CN5CCC(c6n[nH]c(-c7ccccn7)n6)CC5)cc4)nc3ccn12	> 50	0.01	> 50	0.108	0.0104	> 50	0.017	–	–	–	–	–	–	–	–	–
Cc1nnc2c3cc(-c4ccccc4)c(-c4ccc(CN5CCC(c6n[nH]c(-c7ccccn7)n6)CC5)cc4)nc3ccn12	> 50	0.0046	> 50	0.177	0.0146	> 50	0.0246	–	–	–	–	–	–	–	–	–
Nc1nnc2c3cc(-c4ccccc4)c(-c4ccc(CN5CCC(c6n[nH]c(-c7ccccn7)n6)CC5)cc4)nc3ccn12	> 50	0.0028	> 50	0.0477	0.0094	> 50	0.0181	–	–	–	–	–	–	–	–	–
O=c1[nH]ccc2nc(-c3ccc(CN4CCC(c5n[nH]c(-c6ccccn6)n5)CC4)cc3)c(-c3ccccc3)cc12	–	–	–	–	–	–	–	5.61	4	3000	85	–	–	–	–	–
Nc1nnc2c3cc(-c4ccccc4)c(-c4ccc(CN5CCC(n6cnc(-c7ccccn7)c6)CC5)cc4)nc3ccn12	–	0.0033	–	0.0748	0.0028	–	0.0183	–	–	–	–	–	–	–	–	–
Oc1nnc2c3cc(-c4ccccc4)c(-c4ccc(CN5CCC(c6n[nH]c(-c7ccccn7)n6)CC5)cc4)nc3ccn12	> 50	0.0026	> 50	0.168	0.0067	> 50	0.027	5.31	–	–	–	–	–	–	–	–
OCCNCc1nnc2c3cc(-c4ccccc4)c(-c4ccc(CN5CCC(c6n[nH]c(-c7ccccn7)n6)CC5)cc4)nc3ccn12	> 50	0.017	> 50	0.251	0.0779	> 50	0.0418	–	–	–	–	–	–	–	–	–
c1ccc(-c2cc3c(ccn4cnnc34)nc2-c2ccc(CN3CCC(c4n[nH]c(-c5ccccn5)n4)CC3)cc2)cc1	> 50	0.004	> 50	0.041	–	> 50	0.005	> 10	–	–	–	41	1700	92	1800	35
